Measurements reported in article PMC10688270 (Neurochemical research, 2019).
Entries after “also recorded” stand apart in the source; their conditions may differ. Where two headings read alike, the source gives them in different places.

Tests used:
SXc− [1] = biological target: T1, SXc− (Homo sapiens, UniProt Q9UPY5); experiment: Inhibition of SXc−-mediated uptake of 3H-L-Glu into SNB19 cells; type: cell-based; conditions: for fold less effective than SAS: comparison of inhibition of SXc− with SAS
T1 sequence (Q9UPY5 1-501): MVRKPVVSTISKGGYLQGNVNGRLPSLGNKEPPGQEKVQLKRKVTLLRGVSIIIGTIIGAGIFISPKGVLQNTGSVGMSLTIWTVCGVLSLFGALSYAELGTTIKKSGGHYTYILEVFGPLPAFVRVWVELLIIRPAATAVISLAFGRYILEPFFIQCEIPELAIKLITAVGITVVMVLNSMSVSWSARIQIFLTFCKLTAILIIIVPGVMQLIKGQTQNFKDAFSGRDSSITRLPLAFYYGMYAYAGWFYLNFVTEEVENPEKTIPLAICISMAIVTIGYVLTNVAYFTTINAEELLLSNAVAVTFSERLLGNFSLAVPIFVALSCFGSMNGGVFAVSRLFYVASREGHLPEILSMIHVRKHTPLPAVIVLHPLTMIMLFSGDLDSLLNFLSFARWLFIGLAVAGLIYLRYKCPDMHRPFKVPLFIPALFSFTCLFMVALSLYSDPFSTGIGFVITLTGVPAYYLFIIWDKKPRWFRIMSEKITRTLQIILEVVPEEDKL
T1 sequence (P08195 1-529 partner): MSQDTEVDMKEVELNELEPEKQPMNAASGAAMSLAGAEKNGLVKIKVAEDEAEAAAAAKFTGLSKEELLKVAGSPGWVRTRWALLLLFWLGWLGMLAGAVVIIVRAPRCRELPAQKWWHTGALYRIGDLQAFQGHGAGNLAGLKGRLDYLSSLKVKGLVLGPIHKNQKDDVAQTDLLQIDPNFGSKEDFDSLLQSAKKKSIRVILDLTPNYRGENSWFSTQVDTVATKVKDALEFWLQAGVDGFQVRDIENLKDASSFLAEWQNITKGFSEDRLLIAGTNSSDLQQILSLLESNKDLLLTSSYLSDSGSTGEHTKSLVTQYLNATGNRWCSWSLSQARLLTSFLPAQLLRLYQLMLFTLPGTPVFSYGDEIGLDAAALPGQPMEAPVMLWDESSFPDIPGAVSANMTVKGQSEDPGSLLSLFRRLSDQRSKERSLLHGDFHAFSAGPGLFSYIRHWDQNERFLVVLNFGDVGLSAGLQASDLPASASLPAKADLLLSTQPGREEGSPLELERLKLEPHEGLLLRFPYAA
Method in brief: (§1)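 Human SNB19 glioma cells were grown in DMEM/F-12 (pH 7.4) with 10% fetal calf serum at 37°C and 5% CO2. They were seeded at 3×10^4 cells/well and used after 3 days at 80–90% confluence. Cells were pre-incubated 5 min at 30°C in Na+-free (choline-Cl) HEPES-buffered Hank's salt solution, pH 7.4. Test compound was added simultaneously with 3H-L-Glu for 5 min at 30°C. Uptake was read by scintillation counting, normalised to BCA protein, and corrected by subtracting 4°C accumulation. Duplicate wells per experiment; n ≥ 3 experiments.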

SXc− [2] = biological target: T1, SXc−; experiment: Kinetic analysis; type: cell-based; conditions: for Inhibitory Mechanism: V vs [S] and Lineweaver-Burk plots, SNB19 cells
Method in brief: as §1

SXc− [3] = conditions: previous work; cited from earlier work
[4] = read-out: IC50 for the inhibition of SXc−-mediated uptake of 3H-L-Glu into SNB19 cells, Mean ± SEM (n ≥ 3), single concentration of L-Glu (100 μM), Na+-free buffer, 5 min, 30°C

Compound: O=S(=O)(O)c1cc2cc(S(=O)(=O)O)c(O)cc2cc1O [3,6-dihydroxy-2,7-naphthylene-disulfonate]
- IC50 (SXc− [1]; [4]): > 500 µM

Compound: Nc1cc(S(=O)(=O)O)cc2cc(S(=O)(=O)O)cc(O)c12 [4-Amino-5-OH-2,7-naphthylene-disulfonate]
- inhibitory activity at SXc− (in words) (SXc− [1]; 3H-L-Glu uptake into SNB19 cells): inactive
- IC50 (SXc− [1]; [4]): > 500 µM

Compound: Nc1ccc(N=Nc2ccc(-c3ccc(N=Nc4ccc(N)c5ccc(S(=O)(=O)O)cc45)cc3)cc2)c2cc(S(=O)(=O)O)ccc12 [AANS #6]
- Inhibitory Mechanism (SXc− [2]): Noncompetitive (Mixed)
- Inhibitory Mechanism (SXc− [2]; listed as #6): mixed inhibition

Compound: Nc1c(N=Nc2ccc([N+](=O)[O-])cc2)c(S(=O)(=O)[O-])cc2cc(S(=O)(=O)[O-])c(N=Nc3ccccc3)c(O)c12.[Na+].[Na+] [Acid Black 1]
- Inhibitory Mechanism (SXc− [2]): Competitive
- Inhibitory Mechanism (SXc− [2]; listed as Acid Black): competitive mechanism; also recorded: competitive inhibition

Compound: CC(=O)Nc1cc(S(=O)(=O)O)cc2cc(S(=O)(=O)O)c(N=Nc3ccccc3)c(O)c12 [Acid Red 1]
- IC50 (SXc− [1]; [4]): 191 ± 8 µM

Compound: O=C(O)c1cc(N=Nc2cccc([N+](=O)[O-])c2)ccc1[O-].[Na+] [Alizarin Yellow GG]
- fold less effective than SAS (SXc− [1]): about 5 fold
- IC50 (SXc− [1]; [4]): 30 ± 7 µM

Compound: O=[N+]([O-])c1ccc(N=Nc2c(S(=O)(=O)O)cc3cc(S(=O)(=O)O)cc(O)c3c2O)cc1 [Chromotrope 2B]
- IC50 (SXc− [1]; [4]): 130 ± 23 µM

Compound: O=S(=O)(O)c1cc(O)c2c(O)c(N=Nc3ccccc3)c(S(=O)(=O)O)cc2c1 [Chromotrope 2R]
- IC50 (SXc− [1]; [4]): 21 ± 5 µM

Compound: Nc1c(/N=N/c2ccc(-c3ccc(/N=N/c4cc(S(=O)(=O)O)c5ccccc5c4N)cc3)cc2)cc(S(=O)(=O)O)c2ccccc12 [Congo Red]
- block of glutamate uptake by SXc− (in words) (SXc− [3]): relatively poor blocker

Compound: Nc1cc(S(=O)(=O)O)cc2cc(S(=O)(=O)O)c(N=Nc3cc([N+](=O)[O-])cc(Cl)c3O)c(O)c12 [Gallion]
- IC50 (SXc− [1]; [4]): 155 ± 11 µM

Compound: O=C(O)c1cc(N=Nc2ccc([N+](=O)[O-])cc2)ccc1O [Mordant Orange 1]
- IC50 (SXc− [1]; [4]): 38 ± 3 µM

Compound: COc1ccccc1N=Nc1c(S(=O)(=O)O)cc2cc(S(=O)(=O)O)cc(NC(C)=O)c2c1O [Pontacyl Carmine 2B]
- IC50 (SXc− [1]; [4]): > 250 µM

Compound: O=S(=O)(O)c1cc(O)c2c(O)c(/N=N/c3cccc4ccccc34)c(S(=O)(=O)O)cc2c1 [Pontacyl Violet 6R]
- IC50 (SXc− [1]): > 250 µM

Compound: O=C(O)c1cc(/N=N/c2ccc(S(=O)(=O)Nc3ccccn3)cc2)ccc1O [Sulfasalazine]
- Ki (SXc− [2]): 10.4 ± 1.3 µM
- Inhibitory Mechanism (SXc− [2]): Competitive
- Inhibitory Mechanism (SXc− [2]; listed as SAS): competitive inhibition

Compound: Chrome Yellow
- fold less effective than SAS (SXc− [1]): about 5 fold
- IC50 (SXc− [1]; [4]): 27 ± 4 µM
